Source: ChEMBL document CHEMBL4725349, “Discovery of First-in-Class Protein Arginine Methyltransferase 5 (PRMT5) Degraders” (J Med Chem, 2020)
One block for each molecule: values may come before it. Active and inactive are the calls of the source. No cut-off for these calls is given here.

Tests used:
[1] = target: von Hippel-Lindau disease tumor suppressor/Agrin (Homo sapiens) (UniProt P40337+O00468); experiment: Induction of VHL-mediated AGRN degradation in human MCF7 cells at 5 uM supplemented with fresh medium containing compound every 2 days for 5 days by LC-MS based LFQ global proteomics analysis; format: cell-based; conditions: time 5.0 day
von Hippel-Lindau disease tumor suppressor/Agrin (Homo sapiens), sequence (O00468 whole entry, looked up): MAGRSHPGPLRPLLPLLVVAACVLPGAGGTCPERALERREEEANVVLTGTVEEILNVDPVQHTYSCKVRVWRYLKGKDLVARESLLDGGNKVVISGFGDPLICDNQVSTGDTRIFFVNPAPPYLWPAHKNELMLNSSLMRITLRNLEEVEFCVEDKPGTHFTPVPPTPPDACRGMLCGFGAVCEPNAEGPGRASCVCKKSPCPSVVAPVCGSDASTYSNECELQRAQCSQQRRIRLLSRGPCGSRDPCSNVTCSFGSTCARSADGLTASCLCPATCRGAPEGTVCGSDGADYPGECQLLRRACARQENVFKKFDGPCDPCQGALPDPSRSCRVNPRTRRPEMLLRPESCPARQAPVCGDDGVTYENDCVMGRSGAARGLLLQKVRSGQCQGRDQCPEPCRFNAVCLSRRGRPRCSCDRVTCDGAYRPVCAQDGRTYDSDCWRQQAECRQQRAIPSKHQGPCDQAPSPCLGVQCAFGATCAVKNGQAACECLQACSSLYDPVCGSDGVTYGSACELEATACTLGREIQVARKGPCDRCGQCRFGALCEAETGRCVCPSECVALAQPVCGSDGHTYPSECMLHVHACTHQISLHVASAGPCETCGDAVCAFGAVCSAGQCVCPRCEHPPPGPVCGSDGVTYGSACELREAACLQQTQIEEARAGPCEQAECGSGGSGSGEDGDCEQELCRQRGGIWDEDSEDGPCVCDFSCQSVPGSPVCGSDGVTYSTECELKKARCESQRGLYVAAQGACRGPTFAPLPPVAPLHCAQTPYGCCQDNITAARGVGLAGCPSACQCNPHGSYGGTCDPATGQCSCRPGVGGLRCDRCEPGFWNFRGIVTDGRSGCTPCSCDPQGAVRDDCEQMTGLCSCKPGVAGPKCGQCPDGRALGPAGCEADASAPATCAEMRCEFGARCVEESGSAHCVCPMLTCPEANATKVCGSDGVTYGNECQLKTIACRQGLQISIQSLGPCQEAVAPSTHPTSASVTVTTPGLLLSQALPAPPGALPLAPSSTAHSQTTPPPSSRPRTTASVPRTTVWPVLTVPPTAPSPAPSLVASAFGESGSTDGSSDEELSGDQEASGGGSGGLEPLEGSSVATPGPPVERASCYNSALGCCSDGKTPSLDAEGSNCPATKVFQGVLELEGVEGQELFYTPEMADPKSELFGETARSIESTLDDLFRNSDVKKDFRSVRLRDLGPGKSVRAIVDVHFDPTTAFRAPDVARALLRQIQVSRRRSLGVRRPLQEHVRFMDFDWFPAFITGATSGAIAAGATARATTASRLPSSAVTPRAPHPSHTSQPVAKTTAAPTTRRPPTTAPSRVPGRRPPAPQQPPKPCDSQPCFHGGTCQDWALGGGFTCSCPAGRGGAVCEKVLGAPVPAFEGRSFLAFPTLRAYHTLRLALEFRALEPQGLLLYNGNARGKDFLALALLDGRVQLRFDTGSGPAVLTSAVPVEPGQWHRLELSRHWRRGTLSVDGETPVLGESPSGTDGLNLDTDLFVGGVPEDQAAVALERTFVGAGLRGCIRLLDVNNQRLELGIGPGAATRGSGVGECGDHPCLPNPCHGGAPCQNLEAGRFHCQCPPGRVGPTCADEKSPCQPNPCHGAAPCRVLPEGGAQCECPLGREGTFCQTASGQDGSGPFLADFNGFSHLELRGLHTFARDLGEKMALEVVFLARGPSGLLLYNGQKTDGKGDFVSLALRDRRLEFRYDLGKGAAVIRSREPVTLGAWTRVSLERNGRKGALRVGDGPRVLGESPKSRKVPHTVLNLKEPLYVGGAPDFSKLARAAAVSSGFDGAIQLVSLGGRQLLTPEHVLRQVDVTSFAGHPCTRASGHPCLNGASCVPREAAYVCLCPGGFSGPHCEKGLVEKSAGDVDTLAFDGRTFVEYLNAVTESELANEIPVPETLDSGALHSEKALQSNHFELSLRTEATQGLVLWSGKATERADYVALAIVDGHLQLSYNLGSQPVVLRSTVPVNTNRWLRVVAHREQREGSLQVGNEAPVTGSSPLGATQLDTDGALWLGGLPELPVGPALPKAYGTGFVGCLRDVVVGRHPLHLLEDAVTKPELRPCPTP
von Hippel-Lindau disease tumor suppressor/Agrin (Homo sapiens), sequence (P40337 whole entry, looked up): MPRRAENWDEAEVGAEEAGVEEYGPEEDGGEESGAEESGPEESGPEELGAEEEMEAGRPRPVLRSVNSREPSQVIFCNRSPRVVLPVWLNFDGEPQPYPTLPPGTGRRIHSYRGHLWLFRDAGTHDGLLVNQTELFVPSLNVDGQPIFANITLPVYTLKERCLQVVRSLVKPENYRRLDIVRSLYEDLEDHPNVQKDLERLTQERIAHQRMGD
In short: (§1)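 MCF-7 cells given 5 μM compound or DMSO for 5 d, with fresh medium plus compound every 48 h; two biological replicates. Lysis in 8 M urea/50 mM Tris pH 8.0, DTT reduction, iodoacetamide alkylation, overnight trypsin digestion. Peptides run on nanoLC-Q-Exactive HF-X, 130 min gradient. Label-free quantitation; fold changes tested by two-sample t test.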

Jurkat = experiment: Antiproliferative activity against human Jurkat cells assessed as reduction in cell viability supplemented with fresh medium containing compound every other day for 6 days by CellTiter-Glo assay; format: functional, cell-based; conditions: dose microM 0.1-10, time 6.0 day
In short: (§2)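 HeLa, A549 and A172 grown in DMEM + 10% FBS; Jurkat in RPMI 1640 + 10% FBS; all at 37 °C, 5% CO2. Cells seeded, then treated 6 d with test agent, medium plus compound renewed every other day. Viability read by CellTiter-Glo and normalized to DMSO-treated cells; mean ± SD, n = 3.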

[2] = target: T1, von Hippel-Lindau disease tumor suppressor/Protein arginine N-methyltransferase 5 (Homo sapiens, UniProt O14744+P40337); experiment: Induction of VHL-mediated PRMT5 degradation in human MCF7 cells at 5 uM supplemented with fresh medium containing compound every 2 days for 5 days by LC-MS based LFQ global proteomics analysis; format: cell-based; conditions: time 5.0 day; in short: as §1
Target sequence in this assay (O14744 whole entry, looked up): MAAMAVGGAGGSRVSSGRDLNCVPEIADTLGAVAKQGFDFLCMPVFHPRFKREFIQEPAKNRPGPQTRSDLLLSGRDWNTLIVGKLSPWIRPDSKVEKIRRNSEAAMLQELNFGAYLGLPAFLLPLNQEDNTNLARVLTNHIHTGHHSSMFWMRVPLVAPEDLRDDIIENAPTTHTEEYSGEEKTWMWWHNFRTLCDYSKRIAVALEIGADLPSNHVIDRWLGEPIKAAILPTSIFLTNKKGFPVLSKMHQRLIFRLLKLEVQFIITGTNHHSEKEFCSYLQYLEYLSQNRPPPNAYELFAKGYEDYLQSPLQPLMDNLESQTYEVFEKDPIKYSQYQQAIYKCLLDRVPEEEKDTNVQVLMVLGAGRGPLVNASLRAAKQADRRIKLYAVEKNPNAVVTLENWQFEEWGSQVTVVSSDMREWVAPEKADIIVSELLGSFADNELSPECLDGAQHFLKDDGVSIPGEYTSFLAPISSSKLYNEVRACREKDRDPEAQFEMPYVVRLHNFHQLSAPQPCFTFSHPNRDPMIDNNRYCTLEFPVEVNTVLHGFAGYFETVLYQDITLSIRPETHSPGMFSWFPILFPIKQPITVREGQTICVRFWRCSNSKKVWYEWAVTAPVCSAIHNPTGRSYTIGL
Target sequence in this assay (P40337 whole entry, looked up): as the sequence (P40337 whole entry, looked up) above

[3] = target: T1, von Hippel-Lindau disease tumor suppressor/Protein arginine N-methyltransferase 5; experiment: Induction of VHL-mediated PRMT5 degradation in human A549 cells at 5 uM incubated for 6 days by Western blot analysis; format: cell-based; conditions: time 6.0 day
In short: (§3)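 HeLa, A549, A172 and Jurkat cells exposed to 5 μM for 6 d. Lysis in RIPA buffer with protease inhibitors, then SDS-PAGE, PVDF transfer and immunoblot for PRMT5 with β-actin loading control, ECL detection. Representative of two independent experiments.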
Target sequence in this assay (O14744 whole entry, looked up): as the sequence (O14744 whole entry, looked up) above
Target sequence in this assay (P40337 whole entry, looked up): as the sequence (P40337 whole entry, looked up) above

MCF7 [4] = experiment: Antiproliferative activity against human MCF7 cells incubated for 6 days by CellTiter-Glo assay; format: functional, cell-based; conditions: dose microM 0.1-10, time 6.0 day
In short: (§4)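 MCF-7 in DMEM + 10% FBS at 37 °C, 5% CO2. Cells exposed to graded concentrations for 6 d, medium with compound refreshed every other day. CellTiter-Glo luminescence, expressed as viability relative to DMSO control; mean ± SD, n = 3.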

[5] = target: T1, von Hippel-Lindau disease tumor suppressor/Protein arginine N-methyltransferase 5; experiment: Induction of VHL-mediated PRMT5 degradation in human MCF7 cells assessed as PRMT5 level at 5 uM incubated for 7 days in presence of proteasome inhibitor MG-132 by Western blot analysis relative to control; format: cell-based; conditions: time 7.0 day
Target sequence in this assay (O14744 whole entry, looked up): as the sequence (O14744 whole entry, looked up) above
Target sequence in this assay (P40337 whole entry, looked up): as the sequence (P40337 whole entry, looked up) above

[6] = target: T1, von Hippel-Lindau disease tumor suppressor/Protein arginine N-methyltransferase 5; experiment: Induction of VHL-mediated PRMT5 degradation in human MCF7 cells incubated for 6 days by Western blot analysis relative to control; format: cell-based; conditions: time 6.0 day
In short: (§5)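 MCF-7 cells treated 6 d (0.2, 1 and 5 μM for initial screen, or indicated concentrations). RIPA lysates immunoblotted for PRMT5. Band intensity quantified by densitometry to derive DC50 and Dmax as mean ± SD from three independent experiments; screening blots representative of at least two.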
Target sequence in this assay (O14744 whole entry, looked up): as the sequence (O14744 whole entry, looked up) above
Target sequence in this assay (P40337 whole entry, looked up): as the sequence (P40337 whole entry, looked up) above

PRMT5/MEP50 complex = PRMT5/MEP50 complex (Homo sapiens, UniProt O14744); experiment: Inhibition of human PRMT5/MEP50 assessed as reduction in methyltransferase activity using histone 4 peptide as substrate in presence of [3H]SAM incubated for 30 mins; format: protein-complex assay
PRMT5/MEP50 complex, sequence (O14744 whole entry): as the sequence (O14744 whole entry, looked up) above
PRMT5/MEP50 complex, sequence (Q9BQA1 whole entry, further chain): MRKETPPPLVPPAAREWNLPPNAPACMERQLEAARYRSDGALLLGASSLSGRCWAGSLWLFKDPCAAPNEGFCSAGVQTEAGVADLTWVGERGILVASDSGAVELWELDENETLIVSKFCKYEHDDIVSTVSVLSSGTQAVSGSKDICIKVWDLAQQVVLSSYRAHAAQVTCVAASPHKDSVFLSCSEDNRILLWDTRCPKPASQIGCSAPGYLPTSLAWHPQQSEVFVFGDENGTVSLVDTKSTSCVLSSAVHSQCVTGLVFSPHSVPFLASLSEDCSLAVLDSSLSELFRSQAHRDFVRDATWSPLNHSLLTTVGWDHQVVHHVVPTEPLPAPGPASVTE
In short: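 Radiometric FlashPlate assay tracking transfer of the 3H-methyl group from SAM (1 μM) to biotinylated H4 (1–15) peptide by human PRMT5/MEP50 (5 nM). Compounds were preincubated with enzyme and substrate for 20 min at rt. They were tested at 10 concentrations in threefold serial dilution from 5 μM, in duplicate. IC50 is reported as mean ± SD.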

[7] = target: T1, von Hippel-Lindau disease tumor suppressor/Protein arginine N-methyltransferase 5; experiment: Induction of VHL-mediated PRMT5 degradation in human MCF7 cells assessed as recovery of PRMT5 level at 5 uM incubated for 6 days followed by compound wash out and measured up to 48 hrs by Western blot analysis; format: cell-based; conditions: time 6.0 day
In short: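 Washout: MCF-7 cells treated 6 d with 5 μM, compound removed, and PRMT5 immunoblotted at 0, 12, 24 and 48 h after washout.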
Target sequence in this assay (O14744 whole entry, looked up): as the sequence (O14744 whole entry, looked up) above
Target sequence in this assay (P40337 whole entry, looked up): as the sequence (P40337 whole entry, looked up) above

[8] = target: T1, von Hippel-Lindau disease tumor suppressor/Protein arginine N-methyltransferase 5; experiment: Induction of VHL-mediated PRMT5 degradation in human MCF7 cells assessed as PRMT5 level at 5 uM incubated for 7 days in presence of VH-298 by Western blot analysis relative to control; format: cell-based; conditions: time 7.0 day
Target sequence in this assay (O14744 whole entry, looked up): as the sequence (O14744 whole entry, looked up) above
Target sequence in this assay (P40337 whole entry, looked up): as the sequence (P40337 whole entry, looked up) above

[9] = Toxicity in Swiss albino mouse assessed as effect on clinical signs at 150 mg/kg, ip; format: organism-based; conditions: in vivo
In short: (§6)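 Male Swiss albino mice received one 150 mg/kg IP dose in normal saline. Blood drawn under light isoflurane at 0.25, 0.5, 1, 2, 6 and 12 h, three mice per time point. Plasma acetonitrile-precipitated and quantified by LC-MS/MS (LLOQ 9.25 ng/mL); clinical signs observed.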

[10] = target: T1, von Hippel-Lindau disease tumor suppressor/Protein arginine N-methyltransferase 5; experiment: Induction of VHL-mediated PRMT5 degradation in human HeLa cells at 5 uM incubated for 6 days by Western blot analysis; format: cell-based; conditions: time 6.0 day; in short: as §3
[11] = Plasma concentration in Swiss albino mouse at 150 mg/kg, ip administered as single dose measured at 2 hrs post dose by LC-MS/MS method; format: ADME, organism-based; in short: as §6
[12] = target: T1, von Hippel-Lindau disease tumor suppressor/Protein arginine N-methyltransferase 5; experiment: Induction of VHL-mediated PRMT5 degradation in human MCF7 cells assessed as PRMT5 level at 5 uM incubated for 7 days by Western blot analysis relative to control; format: cell-based; conditions: time 7.0 day
[13] = target: T1, von Hippel-Lindau disease tumor suppressor/Protein arginine N-methyltransferase 5; experiment: Induction of VHL-mediated PRMT5 degradation in human MCF7 cells assessed as reduction in SDMA level incubated for 6 days by Western blot analysis; format: cell-based; conditions: dose microM 0.1-3, time 6.0 day
In short: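 SDMA read-out: MCF-7 cells given 0.1, 0.3, 1 or 3.0 μM for 6 d; global symmetric dimethylarginine detected on western blot with anti-SDMA antibody.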

[14] = target: T1, von Hippel-Lindau disease tumor suppressor/Protein arginine N-methyltransferase 5; experiment: Induction of VHL-mediated PRMT5 degradation in human MCF7 cells assessed as PRMT5 level at 5 uM incubated for 7 days in presence of EPZ015666 by Western blot analysis relative to control; format: cell-based; conditions: time 7.0 day
A549 = experiment: Antiproliferative activity against human A549 cells assessed as reduction in cell viability supplemented with fresh medium containing compound every other day for 6 days by CellTiter-Glo assay; format: functional, cell-based; conditions: dose microM 0.1-10, time 6.0 day; in short: as §2
[15] = target: T1, von Hippel-Lindau disease tumor suppressor/Protein arginine N-methyltransferase 5; experiment: Induction of VHL-mediated PRMT5 degradation in human Jurkat cells at 5 uM incubated for 6 days by Western blot analysis; format: cell-based; conditions: time 6.0 day; in short: as §3
[16] = target: T1, von Hippel-Lindau disease tumor suppressor/Protein arginine N-methyltransferase 5; experiment: Induction of VHL-mediated PRMT5 degradation in human MCF7 cells assessed as PRMT5 level at 5 uM incubated for 7 days in presence of neddylation inhibitor MLN4924 by Western blot analysis relative to control; format: cell-based; conditions: time 7.0 day
A 172 = experiment: Antiproliferative activity against human A172 cells assessed as reduction in cell viability supplemented with fresh medium containing compound every other day for 6 days by CellTiter-Glo assay; format: functional, cell-based; conditions: dose microM 0.1-10, time 6.0 day; in short: as §2
HeLa = experiment: Antiproliferative activity against human HeLa cells assessed as reduction in cell viability supplemented with fresh medium containing compound every other day for 6 days by CellTiter-Glo assay; format: functional, cell-based; conditions: dose microM 0.1-10, time 6.0 day; in short: as §2
[17] = target: T1, von Hippel-Lindau disease tumor suppressor/Protein arginine N-methyltransferase 5; experiment: Induction of VHL-mediated PRMT5 degradation in human A172 cells at 5 uM incubated for 6 days by Western blot analysis; format: cell-based; conditions: A 172, time 6.0 day; in short: as §3
[18] = target: T1, von Hippel-Lindau disease tumor suppressor/Protein arginine N-methyltransferase 5; experiment: Induction of VHL-mediated PRMT5 degradation in human MCF7 cells incubated for 6 days by Western blot analysis; format: cell-based; in short: as §5
[19] = Plasma concentration in Swiss albino mouse at 150 mg/kg, ip administered as single dose measured after 12 hrs post dose by LC-MS/MS method; format: ADME, organism-based; in short: as §6
[20] = target: von Hippel-Lindau disease tumor suppressor/Methylosome protein WDR77 (Homo sapiens) (UniProt Q9BQA1+P40337); experiment: Induction of VHL-mediated WDR77 degradation in human MCF7 cells at 5 uM supplemented with fresh medium containing compound every 2 days for 5 days by LC-MS based LFQ global proteomics analysis; format: cell-based; conditions: time 5.0 day; in short: as §1
von Hippel-Lindau disease tumor suppressor/Methylosome protein WDR77 (Homo sapiens), sequence (P40337 whole entry, looked up): as above
von Hippel-Lindau disease tumor suppressor/Methylosome protein WDR77 (Homo sapiens), sequence (Q9BQA1 whole entry, looked up): as the sequence (Q9BQA1 whole entry, further chain) above

[21] = target: T1, von Hippel-Lindau disease tumor suppressor/Protein arginine N-methyltransferase 5; experiment: Induction of VHL-mediated PRMT5 degradation in human MCF7 cells at 5 uM incubated for 6 days by Western blot analysis; format: cell-based; conditions: time 6.0 day; in short: as §5
MCF7 [22] = experiment: Antiproliferative activity against human MCF7 cells at 0.1 to 10 uM incubated for 6 days by CellTiter-Glo assay; format: functional, cell-based; conditions: dose microM 0.1-10, time 6.0 day; in short: as §4
[23] = target: T1, von Hippel-Lindau disease tumor suppressor/Protein arginine N-methyltransferase 5; experiment: Induction of VHL-mediated PRMT5 degradation in human MCF7 cells at 0.2 to 5 uM incubated for 6 days by Western blot analysis; format: cell-based; conditions: dose microM 0.2-5, time 6.0 day; in short: as §5
[24] = target: T1, von Hippel-Lindau disease tumor suppressor/Protein arginine N-methyltransferase 5; experiment: Induction of VHL-mediated PRMT5 degradation in human MCF7 cells at 1 to 5 uM incubated for 6 days by Western blot analysis; format: cell-based; conditions: dose microM 1-5, time 6.0 day; in short: as §5

Compound: Cc1ncsc1-c1ccc([C@H](C)NC(=O)[C@@H]2C[C@@H](O)CN2C(=O)[C@@H](NC(=O)COCCOCCOCCOCCOCC(=O)N2CC(Nc3cc(C(=O)NC[C@H](O)CN4CCc5ccccc5C4)ncn3)C2)C(C)(C)C)cc1
Activity [1]: Active
Activity (Jurkat): Dose-dependent effect
Activity [2]: Active
Activity [3]: Active
Activity (MCF7 [4]): Dose-dependent effect
fold change (FC) [5]: 0.51
Emax [6]: 74%
IC50 (PRMT5/MEP50 complex): 18 nM
Activity [7]: Active
fold change (FC) [8]: 0.53
Activity [9]: Non-Toxic
Activity [10]: Active
concentration at 2 h [11]: 14 µM
fold change (FC) [12]: 0.32
Activity [13]: Dose-dependent effect
fold change (FC) [14]: 0.61
Activity (A549): Dose-dependent effect
Activity [15]: Active
fold change (FC) [16]: 0.59
Activity (A 172): Dose-dependent effect
Activity (HeLa): Dose-dependent effect
Activity [17]: Active
DC50 [18]: 1100 nM
Activity ([18]; time 6.0 day): Dose-dependent effect
concentration at 12 h [19]: > 0.1 µM
Activity [20]: Active

Compound: Cc1ncsc1-c1ccc([C@H](C)NC(=O)[C@H]2C[C@H](O)CN2C(=O)[C@@H](NC(=O)COCCOCCOCCOCCOCC(=O)N2CC(Nc3cc(C(=O)NC[C@H](O)CN4CCc5ccccc5C4)ncn3)C2)C(C)(C)C)cc1
IC50 (PRMT5/MEP50 complex): 12 nM
Activity [21]: inactive
Activity (MCF7 [22]): inactive

Compound: Cc1ncsc1-c1ccc(CNC(=O)[C@@H]2C[C@@H](O)CN2C(=O)[C@@H](NC(=O)COCCOCCOCCOCCOCC(=O)N2CC(Nc3cc(C(=O)NC[C@H](O)CN4CCc5ccccc5C4)ncn3)C2)C(C)(C)C)cc1
Activity [24]: Active

Now from value to molecule:

Activity [23]: inactive
Compound: Cc1ncsc1-c1ccc(CNC(=O)[C@@H]2C[C@@H](O)CN2C(=O)[C@@H](NC(=O)CCCCCCCCCC(=O)N2CC(Nc3cc(C(=O)NC[C@H](O)CN4CCc5ccccc5C4)ncn3)C2)C(C)(C)C)cc1

Activity [23]: inactive
Compound: Cc1ncsc1-c1ccc(CNC(=O)[C@@H]2C[C@@H](O)CN2C(=O)[C@@H](NC(=O)COCC(=O)N2CC(Nc3cc(C(=O)NC[C@H](O)CN4CCc5ccccc5C4)ncn3)C2)C(C)(C)C)cc1
